Compounds with a hit are over-represented: about 2.3% of the library has one in this group of screens.
TRPC6 act: activators of mouse TRPC6 channel; 310,000 tested, 0.13% active; HEK293-TRPC6 membrane potential dye fluorescence; stronger effect = higher value; B-score at 10 µM; Q61143;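 active = B-score of the integrated fluorescence ratio above library mean plus 3 SD, and starting fluorescence ratio within library mean plus 5 SD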;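 note: higher score means more depolarization so channel activation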
Target sequence (Q61143 whole entry, looked up): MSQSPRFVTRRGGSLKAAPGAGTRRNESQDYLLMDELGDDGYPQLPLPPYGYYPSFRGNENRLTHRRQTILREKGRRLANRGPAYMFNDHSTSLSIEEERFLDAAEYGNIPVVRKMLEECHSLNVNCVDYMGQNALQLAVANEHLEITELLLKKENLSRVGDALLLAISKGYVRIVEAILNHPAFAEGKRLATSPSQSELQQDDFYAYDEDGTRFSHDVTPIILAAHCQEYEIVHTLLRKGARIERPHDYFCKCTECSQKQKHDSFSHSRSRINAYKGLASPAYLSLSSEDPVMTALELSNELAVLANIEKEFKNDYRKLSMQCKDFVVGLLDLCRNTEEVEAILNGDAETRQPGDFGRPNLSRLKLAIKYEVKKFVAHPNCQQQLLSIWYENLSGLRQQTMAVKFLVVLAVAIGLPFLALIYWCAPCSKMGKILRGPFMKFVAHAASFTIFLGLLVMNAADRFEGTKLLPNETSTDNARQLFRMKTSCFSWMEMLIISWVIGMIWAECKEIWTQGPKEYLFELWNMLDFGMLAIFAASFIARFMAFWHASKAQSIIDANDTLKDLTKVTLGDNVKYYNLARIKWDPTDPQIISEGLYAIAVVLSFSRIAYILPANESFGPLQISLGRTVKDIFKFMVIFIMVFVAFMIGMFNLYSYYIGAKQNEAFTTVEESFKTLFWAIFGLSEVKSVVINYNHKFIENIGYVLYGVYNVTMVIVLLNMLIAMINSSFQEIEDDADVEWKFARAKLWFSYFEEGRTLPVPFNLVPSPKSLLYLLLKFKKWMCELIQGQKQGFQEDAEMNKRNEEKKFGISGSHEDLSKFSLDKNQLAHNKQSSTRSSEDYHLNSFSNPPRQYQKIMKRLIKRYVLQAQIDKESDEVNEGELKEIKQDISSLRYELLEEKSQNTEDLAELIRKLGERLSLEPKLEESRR
TRPC6 inh: mouse TRPC6 channel inhibition; Q61143; HEK293-TRPC6, membrane potential dye, ACh-evoked depolarization; stronger effect = lower value; B-score at 10 µM; 310,000 tested, 1.1% active;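 active = B-score under library mean minus 3 SD, initial fluorescence not abnormally high, positive integrated signal ratio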;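 note: B-score derived from integrated fluorescence ratio over the kinetic read; more negative B-score means stronger inhibition of depolarization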
TRPC4 PAM: allosteric potentiators of mouse TRPC4 channel. HEK293 TRPC4beta/mu-opioid, DAMGO EC20, Fluo-4 Ca2+ flux; stronger effect = higher value. AID 2227. 310,000 tested, 0.42% active. B-score at 10 µM;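 active = B-score of calcium response area above 5 SD of library B-scores, with initial fluorescence ratio within 5 SD of library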;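 note: B-score of integrated fluorescence ratio over time as area under calcium response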
TRPC4 block: blocks the mouse TRPC4 cation channel; B-score at 10 µM; Q9QUQ5; AID 2247; HEK293 TRPC4beta/mu-opioid, DAMGO-evoked Fluo4 calcium flux; stronger effect = lower value; 300,000 tested, 0.39% active;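 active = B-score over 3 SD under the library average, no early fluorescence shift, positive overall ratio signal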
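Assay system: TRPC4beta/mu-opioid receptor HEK293 cell line; compound dosing: single concentration per test compound; detection: Fluo4 Ca2+ flux fluorescence; evaluation: per-well B score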
TRPC4 agonist: activators of mouse TRPC4 channel | B-score at 10 µM | 310,000 tested, 0.49% active | HEK293 TRPC4beta/mu-opioid, Fluo4 calcium fluorescence; stronger effect = higher value;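 active = B-score above 5 SD of library B-scores, and initial fluorescence ratio not above library mean plus 5 SD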;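 note: positive B-score marks a calcium rise read as TRPC4 activation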
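Assay system – TRPC4beta and mu-opioid receptor HEK293 stable cells · Measured by – Fluo4 fluorescence, kinetic · Schedule – dye loading 45 min room temperature, 110 s kinetic read · Read-out – B-scored integrated calcium fluorescence ratio · Controls – buffer and maximal DAMGO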
TRPC4 spec 2: mouse TRPC4 off-target activity of TRPC6 inhibitors, second screen; shares compounds with TRPC6 inh; HEK293 TRPC4/MOR, membrane potential dye fluorescence; channel activated by saturating DAMGO dose; inhibition, % at 10 µM; 920 tested, 42% active;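 active = compounds whose fluorescence signal differed from control wells by over 3 SD, either direction, in both duplicate plates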
TRPC4 spec: tests whether TRPC6 inhibitors also affect mouse TRPC4. AID 2777. shares compounds with TRPC6 inh. activity change, negative = inhibition, % at 10 µM. HEK293 TRPC4/mu-opioid, membrane potential fluorescence. 920 tested, 61% active;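 active = rise or fall in signal beyond 3 SD of buffer-only wells in both replicate plates, either sign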;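 note: integrated kinetic ratio of fluorescence range over baseline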
HEK293 MPD ctr 2-1: parental HEK293 nonspecific activity of TRPC6 inhibitors, second screen; parental HEK293 membrane potential dye fluorescence; maximal acetylcholine challenge after compound addition; AID 2779; shares compounds with TRPC6 inh; signal change vs control, % at 10 µM; 920 tested, 31% active;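 active = membrane potential signal moving either way by over 3 SD of the maximum-effect control, in both duplicate plates, meaning non-specific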
HEK293 MPD ctr-1: checks TRPC6 inhibitor effects in parental HEK293 cells. 920 tested, 60% active. shares compounds with TRPC6 inh. membrane potential signal change, % at 10 µM. parental HEK293 membrane potential dye fluorescence. AID 2780;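 active = membrane potential signal shifting up or down by more than 3 SD of buffer-only wells, on both duplicate plates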
HEK293 MPD ctr-2: checks TRPC6 modulator effects in parental HEK293 cells | shares compounds with TRPC6 inh | membrane potential dye fluorescence | membrane potential signal change, % at 10 µM | 2,400 tested, 51% active | AID 488924;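 active = membrane potential signal moves up or down beyond 5 SD from buffer-only wells, on both duplicate plates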
HEK293 MPD ctr 2-2: second check of TRPC6 modulator effects in parental HEK293 cells; shares compounds with TRPC6 inh; AID 488926; inhibition, % at 10 µM; 2,400 tested, 14% active; membrane potential dye fluorescence; after compound, maximal acetylcholine stimulation;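 active = membrane potential signal drops by more than 5 SD from the mean control signal, in both duplicate plates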;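 note: plate controls were acetylcholine ECmax control wells for no effect and buffer only wells for full effect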
TRPC4/MOR mod: mouse TRPC4 off-target activity of TRPC6 modulators; AID 488927; HEK293 TRPC4/mu-opioid, membrane potential fluorescence; percent change from control (negative = decrease, positive = increase), % at 10 µM; shares compounds with TRPC6 inh; 2,400 tested, 69% active;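 active = membrane potential signal moved up or down beyond 5 SD of buffer control wells, in both duplicate plates, actives on both sides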;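 note: plate controls were assay buffer wells for no effect and DAMGO maximal-effect wells for full effect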
TRPC4/MOR inh 2: second check of whether TRPC6 modulators also affect mouse TRPC4; shares compounds with TRPC6 inh; HEK293 TRPC4/mu-opioid, membrane potential dye fluorescence; stimulated with maximal-effect DAMGO; inhibition, % at 10 µM; 2,400 tested, 55% active;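 active = drop in membrane potential signal beyond 5 SD of the control wells in both duplicate plates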;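 note: TRPC4 counter screen for TRPC6 hits run under conditions tuned for TRPC6 not TRPC4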
TRPC6 inh conf: mouse TRPC6 inhibitor confirmation. HEK293-TRPC6, membrane potential dye, ACh-evoked depolarization. shares compounds with TRPC6 inh. inhibition, % at 10 µM. 3,300 tested, 43% active;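 active = fluorescence ratio falls more than 5 SD below the full-stimulation control mean, in both duplicate runs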;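 note: integrated fluorescence ratio of peak minus minimum over baseline after agonist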
TRPC6 act conf: mouse TRPC6 activator confirmation; shares compounds with TRPC6 inh; HEK293-TRPC6 membrane potential dye fluorescence, FDSS; activation, % at 10 µM; 2,800 tested, 11% active; AID 488961;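 active = ratio signal rise beyond 5 SD above unstimulated control wells' mean, seen in both duplicate runs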;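 note: plate controls were buffer EC0 wells for no effect and acetylcholine ECmax response for full effect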
* hit, by the source's call; i = inactive; . = no result given.

SMILES	TRPC6 act	TRPC6 inh	TRPC4 PAM	TRPC4 block	TRPC4 agonist	HEK293 MPD ctr-2	HEK293 MPD ctr 2-2	TRPC4/MOR mod	TRPC4/MOR inh 2	TRPC6 inh conf	TRPC6 act conf	others
O=C(CN1CCCC1)N1CCCc2c1c(=O)oc1ccc(OCc3ccccc3)cc21	i	-6.5*	i	i	i	i	i	i	70%*	i	i
COC(=O)[C@H]1[C@H](c2ccccc2)[C@H](C(=O)OC)O[C@H]1c1ccccc1	i	i	i	i	i	.	.	.	.	.	.
CCOC(=O)C1(Cc2cccc(Cl)c2)CCCN(C(=O)CCSC)C1 (stereo not given)	i	-5.3*	i	i	i	152%*	i	36%*	i	54%*	.
COCCCNC(=O)C1CCC(CNS(=O)(=O)c2ccc(C)cc2)CC1 (stereo not given)	i	-6.3*	i	i	i	99%*	i	22%*	i	i	i
CCN(CC)C(=O)c1cc2sc3ccccc3c2s1	i	i	i	i	i	.	.	.	.	.	.
CCc1ccc2nc(N(CCCN(C)C)C(=O)c3ccc(S(=O)(=O)N4CCCC4)cc3)sc2c1	i	i	i	i	i	.	.	.	.	.	.
Cc1ccc(S(=O)(=O)Nc2ccc3c(c2)nc(CCN2CCCCC2)n3C)cc1	i	i	i	i	i	.	.	.	.	.	.
CN(Cc1ccccc1Cl)C(=O)C1CCC(=O)N(C2CCCCCC2)C1 (stereo not given)	i	i	i	i	i	.	.	.	.	.	.
CC12CCC(=O)N1C(C(=O)OCC(=O)Nc1sccc1C#N)CS2 (stereo not given)	i	i	i	i	i	.	.	.	.	.	.
COc1cc(OC)c(OC)cc1/C=N/Nc1nc2ccccc2[nH]1	i	-5.2*	i	i	i	i	i	-11%*	i	i	i
CCn1cc(CN2CCC(C(=O)Nc3ccc(Oc4ccccc4)nc3)CC2)cn1	i	i	i	i	i	.	.	.	.	.	.
Nc1nonc1C(=O)NCCN=Cc1cc(Cc2ccccc2)cc(Br)c1O	i	i	i	i	i	.	.	.	.	.	.
CCN(CC)CCNC(=O)c1nn(-c2ccc(C)cc2)c(=O)c2c1c1ccccc1n2C	i	-8.9*	i	i	i	.	.	.	.	64%*	i	TRPC4 spec 2=56%*;TRPC4 spec=-15%*;HEK293 MPD ctr 2-1=i;HEK293 MPD ctr-1=-187%*
CN(C)c1cc(NC(=O)CNC(C)(C)CC(C)(C)C)c2ccccc2n1	i	i	i	i	i	.	.	.	.	.	.
Cc1cccn2c(=O)c3cc(C(=O)NC4CCCC4)c(=N)n(C4CCCC4)c3nc12	i	-5.2*	i	i	i	-151%*	i	-54%*	48%*	49%*	i
CC1Cc2ccccc2N1S(=O)(=O)c1cccc(C(=O)N2CCN(c3ncccn3)CC2)c1 (stereo not given)	21*	i	i	i	i	130%*	i	86%*	86%*	.	174%*
CC(C)(C)C1CCC(=O)N(CCSc2ccccc2)CC1 (stereo not given)	i	-5.2*	i	i	i	190%*	i	44%*	i	i	.
FC(F)(F)c1cc(CCN2CCNC[C@@H]2Cc2ccccc2)cc(C(F)(F)F)c1	i	-5.6*	i	i	i	i	i	i	48%*	i	i
O=C(O)CCCN1C(=O)C(=O)/C(=C(/O)c2ccccc2)C1/C=C/c1ccccc1 (stereo not given)	i	i	i	i	i	.	.	.	.	.	.
CC(Cl)C(=O)Nc1cc(C(F)(F)F)ccc1N1CCOCC1 (stereo not given)	i	i	i	i	i	.	.	.	.	.	.
COC(=O)c1sc2nc(-c3ccccc3)nc(N3CCN(C)CC3)c2c1C	i	-5.4*	i	i	i	-122%*	i	-29%*	i	i	i
Cc1ccc(CNC(=O)Cn2ccc3cc(S(=O)(=O)N4CCCCCC4)ccc32)cc1	i	i	i	i	i	.	.	.	.	.	.
S=C(NCc1ccncc1)Nc1cccc(Cl)c1	i	i	i	i	i	.	.	.	.	.	.
CCC(=O)N/C(=N/c1nc(C)cc(C)n1)Nc1cccc(OC)c1	i	-5.8*	i	i	i	i	i	i	i	i	i
O=C(COc1ccc(Cl)cc1)NCCNC(=O)c1ccccn1	i	i	i	i	i	.	.	.	.	.	.
CCOC(=O)C1CCN(C(=O)C(C)c2ccc([N+](=O)[O-])cc2)CC1 (stereo not given)	i	-5*	i	i	i	i	i	12%*	i	i	.
CCC(CO)(CO)N(CC(=O)Nc1ccc(OC)cc1)CC(=O)Nc1ccc(OC)cc1	i	i	i	i	i	.	.	.	.	.	.
COc1cccc2oc3ccc(C#CC4(N)CCCCC4)cc3c(=O)c12	i	-11*	i	i	i	.	.	.	.	i	i	TRPC4 spec 2=68%*;TRPC4 spec=i;HEK293 MPD ctr 2-1=237%*;HEK293 MPD ctr-1=i

Compound activity (PubChem BioAssay)
